Test results published in publication PMC6510378 (Clinical and Translational Science, 2019).

Legend:
[1] = Urine PK, 10-mg, 20-mg and 50-mg cohorts; assay type: in vivo, human; details: parent ASP3662
Summary of the method: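 Urine drug concentration was measured by validated HPLC-MS/MS. Subjects were healthy young Japanese, young non-Japanese and elderly non-Japanese adults given oral doses of 10, 20 or 50 mg: single dose day 1, 4-day washout, then once daily on days 5–18. Dosing was fasted on PK days.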

[2] = Safety and tolerability, MAD study; assay type: in vivo, human; details: for Any TEAE / Drug-related TEAE / Number of TEAEs / Number of drug-related TEAEs / TEAE: Constipation / TEAE: Gastrointestinal disorders / TEAE: General disorders and administration site conditions / TEAE: Headache / TEAE: Medical device site reaction / TEAE: Nervous system disorders / TEAE: Skin and subcutaneous tissue disorders: MAD study
Summary of the method: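 Safety was assessed from treatment-emergent adverse events: nature, frequency, severity, onset/offset and relatedness to study drug, coded by MedDRA system organ class. Also assessed were haematology, serum chemistry, urinalysis, physical examination with vital signs, and ECGs. CNS scales used were Bond and Lader VAS, ARCI-49 and Profile of Mood States. Data were summarized descriptively.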

4-week toxicology = assay type: in vivo; details: 4-week toxicology data, most sensitive species (rat)
11β‐HSD1 = 11β‐HSD1 (Homo sapiens, UniProt P28845); assay: Urine 11β-HSD1 activity; assay type: in vivo
Summary of the method: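 Hepatic 11β-HSD1 activity was taken as the urinary ratio of (5α + 5β)-tetrahydrocortisol to tetrahydrocortisone. In the single-dose study, urine was collected predose to 72 h. In the high-dose multiple-dose part, cumulative amounts excreted were measured on days 1 and 18. In the low-dose part, first morning void samples were used, with baseline on day –1 and follow-up through days 16–21 and day 28.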

[3] = tested on: models of neuropathic and dysfunctional pain; details: rats; cited from earlier work
[4] = SAD study plasma PK, single oral dose, healthy young subjects; assay type: in vivo, human; details: human, plasma, po, 1 mg, single oral dose 1 mg; for Cmax: n=6
Summary of the method: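 Healthy adults aged 18–55, randomized 6 active : 2 placebo per cohort, received a single fasted oral dose (1–60 mg) with 240 mL water. Serial blood was drawn predose to 72 h, plus 96 and 120 h in the 6, 30 and 60 mg cohorts. Plasma drug was measured by validated HPLC-MS/MS, with below-limit values set to zero. Dose proportionality used a power model on log-transformed dose.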

11β‐HSD1, sequence (P28845 whole entry): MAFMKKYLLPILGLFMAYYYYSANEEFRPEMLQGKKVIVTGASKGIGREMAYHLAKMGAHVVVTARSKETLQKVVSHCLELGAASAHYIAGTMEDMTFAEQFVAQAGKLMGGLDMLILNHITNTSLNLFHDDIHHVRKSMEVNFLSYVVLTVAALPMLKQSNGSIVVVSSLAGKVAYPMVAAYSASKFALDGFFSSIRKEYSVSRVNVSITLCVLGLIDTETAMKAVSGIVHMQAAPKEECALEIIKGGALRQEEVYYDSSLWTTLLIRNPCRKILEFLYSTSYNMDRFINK

## Cn1c(-c2ccc(C(N)=O)cc2F)nnc1C(C)(C)Oc1c(F)cc(Cl)cc1F [ASP3662]
[1]
  amount recovered from urine: < 0.3 % of the administered dose
[2]; MAD part 2, 0.2 mg
  subjects with TEAE headache: 2 n
[2]; MAD part 2, 0.4 mg
  subjects with TEAE headache: 1 n
[2]; MAD part 2, 0.7 mg
  subjects with TEAE headache: 1 n
[2]; MAD part 2, 2 mg
  subjects with TEAE headache: 1 n
[2]; 10 mg, n=8
  Any TEAE: 3 (37.5) n (%)
  Drug-related TEAE: 2 (25.0) n (%)
  Number of TEAEs: 3
  Number of drug-related TEAEs: 2
  TEAE: Constipation: 0 n (%)
  TEAE: Gastrointestinal disorders: 0 n (%)
  TEAE: General disorders and administration site conditions: 0 n (%)
  TEAE: Headache: 0 n (%)
  TEAE: Medical device site reaction: 0 n (%)
  TEAE: Nervous system disorders: 0 n (%)
  TEAE: Skin and subcutaneous tissue disorders: 1 (12.5) n (%)
[2]; 20 mg, n=25
  Any TEAE: 14 (56.0) n (%)
  Drug-related TEAE: 9 (36.0) n (%)
  Number of TEAEs: 21
  Number of drug-related TEAEs: 12
  TEAE: Constipation: 1 (4.0) n (%)
  TEAE: Gastrointestinal disorders: 1 (4.0) n (%)
  TEAE: General disorders and administration site conditions: 3 (12.0) n (%)
  TEAE: Headache: 5 (20.0) n (%)
  TEAE: Medical device site reaction: 2 (8.0) n (%)
  TEAE: Nervous system disorders: 9 (36.0) n (%)
  TEAE: Skin and subcutaneous tissue disorders: 0 n (%)
[2]; 50 mg, n=16
  Any TEAE: 6 (37.5) n (%)
  Drug-related TEAE: 4 (25.0) n (%)
  Number of TEAEs: 12
  Number of drug-related TEAEs: 6
  TEAE: Constipation: 2 (12.5) n (%)
  TEAE: Gastrointestinal disorders: 2 (12.5) n (%)
  TEAE: General disorders and administration site conditions: 1 (6.3) n (%)
  TEAE: Headache: 3 (18.8) n (%)
  TEAE: Medical device site reaction: 1 (6.3) n (%)
  TEAE: Nervous system disorders: 3 (18.8) n (%)
  TEAE: Skin and subcutaneous tissue disorders: 2 (12.5) n (%)
[2]; ASP3662 total (10-50 mg), n=49
  Any TEAE: 23 (46.9) n (%)
  Drug-related TEAE: 15 (30.6) n (%)
  Number of TEAEs: 36
  Number of drug-related TEAEs: 20
  TEAE: Constipation: 3 (6.1) n (%)
  TEAE: Gastrointestinal disorders: 3 (6.1) n (%)
  TEAE: General disorders and administration site conditions: 4 (8.2) n (%)
  TEAE: Headache: 8 (16.3) n (%)
  TEAE: Medical device site reaction: 3 (6.1) n (%)
  TEAE: Nervous system disorders: 12 (24.5) n (%)
  TEAE: Skin and subcutaneous tissue disorders: 3 (6.1) n (%)
[2]; both SAD and MAD studies
  deaths, TEAEs leading to discontinuation, serious or drug-related TEAEs: No deaths, TEAEs leading to discontinuation, serious TEAEs
[2]; elderly subjects who received ASP3662
  potentially clinically significant orthostatic pulse rate measurements: 44.4%
[2]; multiple oral doses up to 50 mg for 14 days
  overall safety and tolerability: safe and well tolerated
4-week toxicology
  maximum recommended starting dose derived from the no observed adverse effect level: 10 mg
11β‐HSD1; 16 days after discontinuation of multiple doses, even lowest dose 0.2 mg
  return of 11β‐HSD1 activity to baseline: incomplete
11β‐HSD1; clinical PD data referred to in the dose rationale
  dose achieving full inhibition of peripheral 11β‐HSD1: 3 mg
11β‐HSD1; multiple daily doses
  dose achieving full inhibition of 11β‐HSD1: ≥ 2 mg
11β‐HSD1; nadir at doses of 2 mg and above
  11β‐HSD1 activity ratio at maximal inhibition: ~ 0.1 ratio
[3]
  analgesic effects: significant analgesic effects
[4]; Mean (SD)
  Cmax: 0.0433 ng/mL
[4]; Min–max
  Cmax: < 0.14 ng/mL
[4]; Tmax, Median, n=2
  Tmax: 45 min
